Reference: ChEMBL document CHEMBL1147223, “Saponins from Cussonia bancoensis and their inhibitory effects on nitric oxide production” (J Nat Prod, 2003)

Legend:
RAW264.7 [1] = experiment: Inhibition of LPS-induced nitric oxide production in mouse RAW264.7 cells by Griess method; format: functional, cell-based
Procedure, shortened: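 RAW 264.7 murine macrophages were grown in DMEM with 10% FBS, penicillin and streptomycin at 37 °C under 5% CO2, then stimulated with LPS for 24 h. Nitrite in the medium was measured by Griess reaction (sulfanilamide/naphthylethylenediamine, 10 min at room temperature, A550) against a NaNO2 standard curve. IC50 is the concentration giving a 50% decrease in NO; values are the mean of four independent experiments.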

RAW264.7 [2] = experiment: Cytotoxicity against LPS-stimulated mouse RAW264.7 cells by Griess method; format: cell-based

IC50 (RAW264.7 [1]) [µM] | Structure (SMILES) | IC50 (RAW264.7 [2]) [µM]
47.9 | C[C@H]1[C@H](C)CC[C@]2(C(=O)O)CC[C@]3(C)C(=CC[C@@H]4[C@@]5(C)CC[C@H](O[C@@H]6OC[C@H](O)[C@H](O)[C@H]6O)[C@@](C)(CO)[C@@H]5CC[C@]43C)[C@H]12 | 124
46.9 | C[C@H]1[C@H](C)CC[C@]2(C(=O)O)CC[C@]3(C)C(=CC[C@@H]4[C@@]5(C)CC[C@H](O)C(C)(C)[C@@H]5CC[C@]43C)[C@H]12 [URSOLIC ACID] | 58.5
18.6 | CC(=N)NCCCC[C@H](N)C(=O)O [L-NIL] | > 200
2.6 | C[C@H]1[C@H](C)CC[C@]2(C(=O)O)CC[C@]3(C)C(=CC[C@@H]4[C@@]5(C)CC[C@H](O)[C@@](C)(CO)[C@@H]5CC[C@]43C)[C@H]12 | 11
22.1 | C[C@H]1[C@H](C)CC[C@]2(C(=O)O)CC[C@]3(C)C(=CC[C@@H]4[C@@]5(C)CC[C@H](O[C@@H]6O[C@H](CO)[C@@H](O)[C@H](O)[C@H]6O)[C@@](C)(CO)[C@@H]5CC[C@]43C)[C@H]12 | 126
